The results in this text go back to PubChem BioAssay.

Activity calls are given as the source filed them.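 How the source made its calls, unless noted: active means visually confirmed hit in the image check and inhibition above 20%; inconclusive means visually confirmed hit but inhibition not above 20%; inactive means no visual hit in the image check.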

A short description of assay [1]: inhibitors of TNFa-induced NFkB p65 translocation, primary screen, imaging, HUVEC, MLSMR starter and 10KST1 sets (AID 438;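 active means inhibition above 20% together with a positive visual image hit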;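 further: compound added about 3h40 before a 20 min TNFalpha stimulation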;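 on inhibition: signal is the nuclear over cytoplasmic p65 intensity ratio per well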). The note with it: HUVEC TNFa-induced p65 nuclear translocation; cell count: measured here: nuclei count (cytotoxicity indicator), at 2.08 µM; inhibition: at 2 µM, stronger effect = higher value, 0% TNFa-plus-vehicle, 100% no-TNFa wells.
A short description of assay [2]: endothelial E-selectin expression blockers – imaging, HUVEC, immunofluorescence, MLSMR starter and 10KST1 sets, primary screen (AID 487).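 On inhibition: signal is fraction of cell area covered by stained E-selectin grains.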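 On nuclei count: 100% = median nuclei count of all wells on the same plate.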 The note with it: HUVEC TNFalpha-induced E-selectin immunofluorescence imaging, at 2 µM; inhibition: stronger effect = higher value; nuclei count: measured here: cell number, toxicity.
Assay [3] can be described thus: Primary imaging screen for DUSP6 inhibitors that restore phospho-Erk in transfected HeLa cells, chemical complementation (AID 609;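 active means compounds giving at least 50% inhibition in the cell-based MKP-3 phosphatase rescue imaging test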;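 on inhibition: phospho-Erk level distribution per well compared with pooled transfected vehicle control wells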). The note with it: HeLa MKP-3 transfected, phospho-Erk imaging KS statistic, at 10 µM, cells stimulated with TPA for 15 min.
Assay [4] deals with Dual specificity protein phosphatase 6 (Homo sapiens) (UniProt Q16828). The description is as above. The settings on record: HeLa MKP-3 transfected, phospho-Erk imaging KS statistic; at 10 µM; stronger effect = higher value; cells stimulated with TPA for 15 min.
For assay [5], the target named is Voltage-gated potassium channel subunit beta-2 (Rattus norvegicus) (UniProt P62483). Put plainly: inhibitors of rat Kvbeta2 reductase activity – biochemical, NADPH fluorescence, primary screen (AID 622;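 active means fluorescence slope higher than the sample average by over 3 SD, cut at about -0.22 in these data, passing the limit was not always enough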;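 further: slope of raw intensity against log time taken from 70 to 1610 s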). The settings on record: recombinant KvBeta, 4-cyanobenzaldehyde reduction, at 10 µM, stronger effect = higher value.
The target is the same in assay [6]. Put plainly: enhancers of rat Kvbeta2 NADPH turnover – biochemical, NADPH fluorescence, primary screen (AID 623;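 active means NADPH fluorescence slope more negative than the mean of all samples by about 3 SD, 99.7% confidence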;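 further: fluorescence intensity change per second fitted from 20 to 320 s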). The note with it: Recombinant KvBeta, NADPH fluorescence decrease slope, 10 min; at 10 µM; stronger effect = lower value.
Assay [7] has as its target Alpha-2C adrenergic receptor (Homo sapiens) (UniProt P18825). Put plainly: compounds altering alpha2C-coupled GIRK flux – cell-based, HEK293 alpha2C/GIRK1/2, thallium flux, primary screen (AID 624;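 active means fluorescence slope after compound addition differing from the mean of all screened samples at 99.7% confidence, in either direction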;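 further: slope of fluorescence ratio to pre-addition baseline per second over 15 to 24 s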). The settings on record: thallium flux BTC fluorescence, at 10 µM, actives lie on both sides.
Assay [8] in a line: inhibitors of larval lipid processing in zebrafish, primary screen, whole organism, PED6 fluorescence, gall bladder and intestine (AID 686;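 active means a full or partial loss of lipid-probe fluorescence in the fish gall bladder, intestine or both, judged by eye; inactive means no fluorescence loss, or compound toxic to the fish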;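 further: larvae 5 to 7 days old with five fish per well; signal comes from phospholipase A2 cleavage of quenched PED6 carried via bile; overnight exposure to compound and PED6 before scoring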). The settings on record: Zebrafish larvae PED6 lipid processing, fluorescence scoring; screened at 20 µM (by protocol). In outline: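 Test system – live zebrafish larvae aged 5-7 days, whole organism · Buffer or medium – E3 fish medium · Reagent – quenched phospholipase substrate PED6, 100 nM final, ingested by larvae · Doses – 20 µM single dose · Incubation – overnight compound and PED6 incubation · Technique – visual fluorescence microscopy scoring of gall bladder, gut · Read-out basis – visual per-well fluorescence inhibition score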

A short description of assay [9]: loss of swimming-algae plug formation – whole organism, Chlamydomonas reinhardtii, WT vs cilia-less mutant, absorbance, 96-well, primary screen (AID 463189;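 active means inhibition at or above 50% relative to wild type and mutant plate controls; inactive means inhibition below 50%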;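 further: 0% = wild type cc124 cells in DMSO and 100% = ciliumless bld1 mutant cells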). The note with it: Chlamydomonas reinhardtii gravitaxis, OD600 absorbance, 2 days; at 10 µM; stronger effect = higher value.
Where [10] appears, read: measured here: cell density z-score.
Setting [11] is: measured here: nuclear c-Myc green intensity z-score.
[12] abbreviates: measured here: nuclear pErk red intensity z-score, stronger effect = higher value.

Sequence of Dual specificity protein phosphatase 6 (Homo sapiens) (Q16828 whole entry, looked up): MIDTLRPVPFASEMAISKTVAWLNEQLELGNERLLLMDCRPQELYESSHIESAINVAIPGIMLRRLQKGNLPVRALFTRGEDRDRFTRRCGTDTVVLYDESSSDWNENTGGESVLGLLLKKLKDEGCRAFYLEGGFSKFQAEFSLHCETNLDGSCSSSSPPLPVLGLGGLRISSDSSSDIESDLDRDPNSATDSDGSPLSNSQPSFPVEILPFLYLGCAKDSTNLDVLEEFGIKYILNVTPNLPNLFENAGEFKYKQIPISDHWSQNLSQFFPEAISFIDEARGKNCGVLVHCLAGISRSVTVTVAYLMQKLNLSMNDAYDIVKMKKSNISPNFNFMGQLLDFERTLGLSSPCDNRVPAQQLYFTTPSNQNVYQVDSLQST
Sequence of Voltage-gated potassium channel subunit beta-2 (Rattus norvegicus) (P62483 whole entry, looked up): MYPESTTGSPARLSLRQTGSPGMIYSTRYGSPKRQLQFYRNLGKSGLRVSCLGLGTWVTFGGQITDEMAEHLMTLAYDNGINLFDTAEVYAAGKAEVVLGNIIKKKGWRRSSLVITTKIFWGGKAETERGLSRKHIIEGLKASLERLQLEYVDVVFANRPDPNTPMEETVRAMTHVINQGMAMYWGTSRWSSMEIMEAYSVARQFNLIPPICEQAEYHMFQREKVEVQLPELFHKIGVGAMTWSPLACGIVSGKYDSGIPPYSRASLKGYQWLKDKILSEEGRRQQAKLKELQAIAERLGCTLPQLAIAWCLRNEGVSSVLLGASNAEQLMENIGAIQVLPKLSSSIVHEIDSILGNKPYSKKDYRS
Sequence of Alpha-2C adrenergic receptor (Homo sapiens) (P18825 whole entry, looked up): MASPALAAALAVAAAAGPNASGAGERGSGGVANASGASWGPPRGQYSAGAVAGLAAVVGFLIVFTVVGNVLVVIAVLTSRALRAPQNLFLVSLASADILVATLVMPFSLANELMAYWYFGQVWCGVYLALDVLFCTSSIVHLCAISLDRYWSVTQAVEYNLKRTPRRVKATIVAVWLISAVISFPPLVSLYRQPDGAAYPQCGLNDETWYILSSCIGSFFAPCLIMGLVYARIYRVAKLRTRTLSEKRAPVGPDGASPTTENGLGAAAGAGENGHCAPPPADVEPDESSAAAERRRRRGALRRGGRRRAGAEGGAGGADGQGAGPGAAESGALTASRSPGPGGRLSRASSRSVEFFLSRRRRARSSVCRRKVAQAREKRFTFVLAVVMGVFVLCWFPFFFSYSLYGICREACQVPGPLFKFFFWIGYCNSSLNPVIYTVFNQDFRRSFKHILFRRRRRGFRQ

The term inhibition denotes the drop in the measured response relative to a control, in per cent. On to `O=CNC(=O)c1ccccc1C(=O)O`, for which the cell count in assay [1] turned out to be 545. Besides, the inhibition is -5.9% (inactive) in assay [1], -60.7% (inactive) in assay [2], 11.9% (inactive) in assay [4] and 28.5% (inactive) in assay [9]. The nuclei count in assay [2] was 162%. For the same compound, the z-score in assay [3] (setting [10]) is 1.01; in assay [3] (setting [11]), -0.571; in assay [3] (setting [12]), -1.1. Further, the fluorescence slope in assay [5] is -0.522 (inactive). Besides, the NADPH fluorescence slope in assay [6] was -2.4e-05 (inactive). Also, the slope in assay [7] is 0.00526 (inactive). Further, the outcome in assay [8] was inactive.
In the case of `COc1cc(=O)n2c(-c3ccccc3)csc2n1`, the cell count in assay [1] came to 628. Moreover, the inhibition was 0% (inactive) in [1], -58.9% (inactive) in [2], 13.2% (inactive) in assay [4] and 5.32% (inactive) in assay [9]. Besides, the nuclei count in [2] came out at 153%. For the same compound, the z-score is -1.46 in assay [3] (setting [10]), 1.4 in [3] (setting [11]) and 0.777 in assay [3] (setting [12]). In addition, the fluorescence slope in assay [5] is -0.465 (inactive). Besides, in assay [6], the NADPH fluorescence slope was -0.000258 (inactive). Also, the slope in [7] was 0.00547 (inactive). The compound was classed as inactive in assay [8].
On to `O=S1CCCSC1c1cccnc1` (stereo unspecified), for which the cell count in [1] amounted to 524. Also, the inhibition in assay [1] was -10.3% (inactive); in assay [2], -190% (inactive); in [4], 13.9% (inactive); in [9] it was 2.49% (inactive). The compound also registered a nuclei count in [2] of 144%. Also, the z-score in assay [3] (setting [10]) is 1.86; in assay [3] (setting [11]), -0.668; in [3] (setting [12]) it was -1.2. The fluorescence slope in assay [5] is -0.507 (inactive). For the same compound, in assay [6], the NADPH fluorescence slope was -1.9e-05 (inactive). Moreover, in assay [7], the slope was 0.00681 (inactive). Further, the outcome in [8] was inactive.
Turning to `CCCCCCC(=O)N1CCN(c2cc3c(cc2F)c(=O)c(C(=O)O)cn3CC)CC1`, in assay [1], the cell count came out at 402. Besides, the inhibition was 6% (inactive) in assay [1], -166% (inactive) in assay [2], 6.04% (inactive) in assay [4] and 4.18% (inactive) in assay [9]. In addition, in assay [2], the nuclei count was 224%. Also, the z-score in assay [3] (setting [10]) was -1.36; in assay [3] (setting [11]), 0.0882; in assay [3] (setting [12]) it was 0.161. The fluorescence slope in assay [5] is -0.0683 (inactive). In assay [6], the NADPH fluorescence slope is -1.7e-05 (inactive). In addition, the slope in assay [7] was 0.0054 (inactive). The compound was classed as inactive in assay [8].
In the case of `Cc1cc(C)n(C(=O)CNC(=O)CCc2ccccc2)n1`, the cell count in assay [1] came out at 562. The inhibition in assay [1] was -0.6% (inactive); in [2], 62.6% (inactive); in assay [4] it was -1.75% (inactive); in [9], -9.43% (inactive). For the same compound, the nuclei count in assay [2] was found to be 151%. The z-score in assay [3] (setting [10]) was 1.03; in assay [3] (setting [11]) it was -0.553; in assay [3] (setting [12]), -0.0899. The fluorescence slope in assay [5] is -0.411 (inactive). Moreover, in assay [6], the NADPH fluorescence slope is -2.5e-05 (inactive). In addition, the slope in assay [7] was 0.00565 (inactive). In assay [8], the result was inactive.
In the case of `CCCOc1ccc(Cc2nn[nH]n2)cc1`, in assay [1], the cell count stood at 665. Moreover, the inhibition in [1] was -9.9% (inactive); in assay [2], -18.7% (inactive); in [4], -3.95% (inactive); in assay [9] it was -6.39% (inactive). The nuclei count in [2] is 154%. The values for the z-score in [3] (setting [10]), in assay [3] (setting [11]) and in assay [3] (setting [12]) were -1.6, 0.733 and 2.09, respectively. Moreover, in assay [5], the fluorescence slope is -0.396 (inactive). The NADPH fluorescence slope in [6] is -5.5e-05 (inactive). Besides, in assay [7], the slope was 0.00599 (inactive). Further, the compound was classed as inactive in assay [8].
As to `CSC1=C(C#N)C(c2ccc(C)s2)CC(=O)N1` (stereo unspecified), the cell count in assay [1] was 411. The inhibition in assay [1] is -0.1% (inactive); in assay [2], 13.9% (inactive); in [4], 13.2% (inactive); in assay [9] it was 24% (inactive). Besides, the nuclei count in assay [2] was found to be 63.5%. Besides, the z-score in assay [3] (setting [10]) is 0.0106; in assay [3] (setting [11]), 2.55; in [3] (setting [12]), -0.606. The fluorescence slope in assay [5] was -0.511 (inactive). Also, in assay [6], the NADPH fluorescence slope was -5e-05 (inactive). The slope in assay [7] was 0.00472 (inactive). Moreover, the compound was called inactive in assay [8].
